Source: ChEMBL document CHEMBL1806360, “Synthesis and biological evaluation of conformationally flexible as well as restricted dimers of monastrol and related dihydropyrimidones” (Eur J Med Chem, 2011)
In brackets after ≈: the same amount, converted by molar mass. Activity calls are given as the source filed them. The rule behind the calls is not given here.

Columns and labels:
[1] = system: MCF7; assay: Cytotoxicity against human MCF7 cells after 48 hrs by MTT assay; assay type: functional, cell-based; conditions: MCF7, 48 h
Outline: (§1)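 MTT assay. Medium with 10% FBS and 2 mM L-glutamine was DMEM for A431 and Colo-205, RPMI for A549, and MEM for MCF-7. Cultures were preincubated 24 h at 37 °C, 5% CO2. 1 × 10⁴ cells (trypan blue count) were exposed to 200, 100, 50, 25 and 10 concentration levels for 48 h at 37 °C. MTT was added for 4 h, formazan dissolved in DMSO, and A570 read. IC50 was curve-fitted from viability versus untreated cells, three experiments.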

[2] = system: COLO 205; assay: Cytotoxicity against human COLO205 cells after 48 hrs by MTT assay; assay type: functional, cell-based; conditions: COLO 205, 48 h; outline: as §1
[3] = system: HT-29; assay: Cytotoxicity against human HT-29 cells after 48 hrs by MTT assay; assay type: functional, cell-based; conditions: HT-29, 48 h
[4] = system: A-431; assay: Cytotoxicity against human A431 cells after 48 hrs by MTT assay; assay type: functional, cell-based; conditions: A-431, 48 h; outline: as §1
[5] = system: A549; assay: Cytotoxicity against human A549 cells after 48 hrs by MTT assay; assay type: functional, cell-based; conditions: A549, 48 h; outline: as §1
[6] = system: Staphylococcus aureus; assay: Antibacterial activity against Staphylococcus aureus assessed as zone of inhibition at 100 ug/ml by agar plate method; assay type: functional; conditions: read-out: IZ
Outline: (§2)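 Well diffusion on Mueller-Hinton agar. Inoculum from 3–5 colonies was grown in nutrient broth and adjusted to 0.5 McFarland (about 1 × 10⁸ CFU/mL), then swabbed over the plate. Compounds were dissolved in DMSO and added to duplicate 6 mm wells. Plates were incubated 18 h at 37 °C, and inhibition zone diameter was read to the nearest mm. Ciprofloxacin was the positive control and DMSO the negative control.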

[7] = system: Staphylococcus epidermidis; assay: Antibacterial activity against Staphylococcus epidermidis assessed as zone of inhibition at 100 ug/ml by agar plate method; assay type: functional; conditions: read-out: IZ; outline: as §2
[8] = system: Bacillus subtilis; assay: Antibacterial activity against Bacillus subtilis assessed as zone of inhibition at 100 ug/ml by agar plate method; assay type: functional; conditions: read-out: IZ; outline: as §2
[9] = system: Escherichia coli; assay: Antibacterial activity against Escherichia coli assessed as zone of inhibition at 100 ug/ml by agar plate method; assay type: functional; conditions: read-out: IZ; outline: as §2
[10] = system: Pseudomonas aeruginosa; assay: Antibacterial activity against Pseudomonas aeruginosa assessed as zone of inhibition at 100 ug/ml by agar plate method; assay type: functional; conditions: read-out: IZ; outline: as §2
[11] = system: Staphylococcus epidermidis; assay: Antibacterial activity against Staphylococcus epidermidis assessed as zone of inhibition at 50 ug/ml by agar plate method; assay type: functional, organism-based; outline: as §2
[12] = system: Bacillus subtilis; assay: Antibacterial activity against Bacillus subtilis assessed as zone of inhibition at 50 ug/ml by agar plate method; assay type: functional, organism-based; outline: as §2
[13] = system: Escherichia coli; assay: Antibacterial activity against Escherichia coli assessed as zone of inhibition at 50 ug/ml by agar plate method; assay type: functional, organism-based; outline: as §2
[14] = system: Klebsiella pneumoniae; assay: Antibacterial activity against Klebsiella pneumoniae assessed as zone of inhibition at 50 ug/ml by agar plate method; assay type: functional, organism-based; outline: as §2
[15] = system: Nucleic Acid; assay: Binding affinity to calf thymus DNA assessed as change in melting temperature at compound to DNA ratio of 1:5 after 18 hrs at pH 7; assay type: nucleic-acid assay; conditions: Bos taurus
Outline: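 Thermal melting of calf thymus DNA in 10 mM sodium phosphate with 1 mM Na2EDTA, pH 7.00. Compound was added from DMSO stock at a fixed 1:5 compound:DNA molar ratio. The mix was incubated 18 h at 37 °C, then A260 was monitored while heating at 1 °C/min over 40–90 °C. ΔTm is relative to DNA alone.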

[16] = system: Klebsiella pneumoniae; assay: Antibacterial activity against Klebsiella pneumoniae assessed as zone of inhibition at 100 ug/ml by agar plate method; assay type: functional; conditions: read-out: IZ; outline: as §2

Row | SMILES | IC50 [1] | IC50 [2] | IC50 [3] | IC50 [4] | IC50 [5] | zone of inhibition at 100 µg/mL [6] | zone of inhibition at 100 µg/mL [7] | zone of inhibition at 100 µg/mL [8] | zone of inhibition at 100 µg/mL [9] | zone of inhibition at 100 µg/mL [10] | Activity [11] | Activity [12] | Activity [13] | Activity [14] | ΔTm [15] | zone of inhibition at 100 µg/mL [16]
1 | COC(=O)[C@@H]1CCCN1C(=O)C1=C(C)NC(=S)NC1c1cccc(OCCCCCOc2cccc(C3NC(=S)NC(C)=C3C(=O)N3CCC[C@H]3C(=O)OC)c2)c1 (some centres undefined) | 34 µg/mL (≈ 41.5 µM) | 71 µg/mL (≈ 86.7 µM) | > 200 µg/mL | 159 µg/mL (≈ 194 µM) | 184 µg/mL (≈ 225 µM) | – | – | – | – | – | – | – | – | – | – | –
2 | CCOC(=O)C1=C(C)NC(=S)NC1c1ccc(OC/C=C\COc2ccc(C3NC(=S)NC(C)=C3C(=O)OCC)cc2OC)c(OC)c1 (centres undefined) | 84 µg/mL (≈ 121 µM) | 120 µg/mL (≈ 172 µM) | > 200 µg/mL | 170 µg/mL (≈ 244 µM) | > 200 µg/mL | 12 mm | 18 mm | 13 mm | 12 mm | 15 mm | inactive | inactive | inactive | inactive | – | –
3 | COC(=O)[C@@H]1CCCN1C(=O)C1=C(C)NC(=S)NC1c1ccc(OC/C=C\COc2ccc(C3NC(=S)NC(C)=C3C(=O)N3CCC[C@H]3C(=O)OC)cc2OC)c(OC)c1 (some centres undefined) | 175 µg/mL (≈ 203 µM) | > 200 µg/mL | > 200 µg/mL | 183 µg/mL (≈ 212 µM) | > 200 µg/mL | – | – | – | – | – | – | – | – | – | 4.1 °C | –
4 | COC(=O)[C@@H]1CCCN1C(=O)C1=C(C)NC(=S)NC1c1cccc(OC/C=C\COc2cccc(C3NC(=S)NC(C)=C3C(=O)N3CCC[C@H]3C(=O)OC)c2)c1 (some centres undefined) | 156 µg/mL (≈ 194 µM) | 180 µg/mL (≈ 224 µM) | > 200 µg/mL | 183 µg/mL (≈ 228 µM) | > 200 µg/mL | 15 mm | 17 mm | 12 mm | 12 mm | 12 mm | inactive | inactive | inactive | inactive | 3.1 °C | 3 mm
5 | COC(=O)[C@@H]1CCCN1C(=O)C1=C(C)NC(=S)NC1c1ccc(OCCCCCOc2ccc(C3NC(=S)NC(C)=C3C(=O)N3CCC[C@H]3C(=O)OC)cc2OC)c(OC)c1 (some centres undefined) | 55 µg/mL (≈ 62.6 µM) | 142 µg/mL (≈ 162 µM) | > 200 µg/mL | 125 µg/mL (≈ 142 µM) | 150 µg/mL (≈ 171 µM) | – | – | – | – | – | – | – | – | – | – | –
6 | CCOC(=O)C1=C(C)NC(=S)NC1c1ccc(OCCCCOc2ccc(C3NC(=S)NC(C)=C3C(=O)OCC)cc2OC)c(OC)c1 (centres undefined) | 178 µg/mL (≈ 255 µM) | > 200 µg/mL | > 200 µg/mL | 185 µg/mL (≈ 265 µM) | > 200 µg/mL | 9 mm | 12 mm | 15 mm | 10 mm | 13 mm | inactive | inactive | inactive | inactive | – | 5 mm
7 | O=C(O)c1cn(C2CC2)c2cc(N3CCNCC3)c(F)cc2c1=O [CIPROFLOXACIN] | – | – | – | – | – | 25 mm | 35 mm | 33 mm | 35 mm | 38 mm | inactive | inactive | inactive | inactive | – | 12 mm
8 | CCOC(=O)C1=C(C)NC(=S)NC1c1cccc(OC/C=C\COc2cccc(C3NC(=S)NC(C)=C3C(=O)OCC)c2)c1 (centres undefined) | 49 µg/mL (≈ 76.9 µM) | 64 µg/mL (≈ 101 µM) | > 200 µg/mL | 190 µg/mL (≈ 298 µM) | 154 µg/mL (≈ 242 µM) | 15 mm | 12 mm | 10 mm | 8 mm | 18 mm | inactive | inactive | inactive | inactive | – | 8 mm
9 | COC(=O)[C@@H]1CCCN1C(=O)C1=C(C)NC(=S)NC1c1cccc(OCCCOc2cccc(C3NC(=S)NC(C)=C3C(=O)N3CCC[C@H]3C(=O)OC)c2)c1 (some centres undefined) | 175 µg/mL (≈ 221 µM) | > 200 µg/mL | > 200 µg/mL | 190 µg/mL (≈ 240 µM) | 175 µg/mL (≈ 221 µM) | – | – | – | – | – | – | – | – | – | – | –
10 | CCOC(=O)C1=C(C)NC(=S)NC1c1cccc(OCCCCCOc2cccc(C3NC(=S)NC(C)=C3C(=O)OCC)c2)c1 (centres undefined) | 178 µg/mL (≈ 273 µM) | 190 µg/mL (≈ 291 µM) | > 200 µg/mL | 74 µg/mL (≈ 113 µM) | > 200 µg/mL | – | – | – | – | – | – | – | – | – | – | –
11 | COC(=O)[C@@H]1CCCN1C(=O)C1=C(C)NC(=S)NC1c1ccc(OCCCCOc2ccc(C3NC(=S)NC(C)=C3C(=O)N3CCC[C@H]3C(=O)OC)cc2OC)c(OC)c1 (some centres undefined) | 169 µg/mL (≈ 195 µM) | 154 µg/mL (≈ 178 µM) | > 200 µg/mL | 190 µg/mL (≈ 220 µM) | > 200 µg/mL | – | – | – | – | – | – | – | – | – | – | –
12 | COC(=O)[C@@H]1CCCN1C(=O)C1=C(C)NC(=S)NC1c1cccc(OC/C=C/COc2cccc(C3NC(=S)NC(C)=C3C(=O)N3CCC[C@H]3C(=O)OC)c2)c1 (some centres undefined) | 54 µg/mL (≈ 67.2 µM) | 127 µg/mL (≈ 158 µM) | > 200 µg/mL | 96 µg/mL (≈ 120 µM) | 148 µg/mL (≈ 184 µM) | – | – | – | – | – | – | – | – | – | 2.5 °C | –
13 | CCOC(=O)C1=C(C)NC(=S)NC1c1cccc(OCCCCOc2cccc(C3NC(=S)NC(C)=C3C(=O)OCC)c2)c1 (centres undefined) | 186 µg/mL (≈ 291 µM) | > 200 µg/mL | > 200 µg/mL | > 200 µg/mL | > 200 µg/mL | – | – | – | – | – | – | – | – | – | – | –
14 | COC(=O)[C@@H]1CCCN1C(=O)C1=C(C)NC(=S)NC1c1ccc(OCCCOc2ccc(C3NC(=S)NC(C)=C3C(=O)N3CCC[C@H]3C(=O)OC)cc2OC)c(OC)c1 (some centres undefined) | 140 µg/mL (≈ 165 µM) | 92 µg/mL (≈ 108 µM) | > 200 µg/mL | 165 µg/mL (≈ 194 µM) | 180 µg/mL (≈ 212 µM) | – | – | – | – | – | – | – | – | – | – | –
15 | COC(=O)[C@@H]1CCCN1C(=O)C1=C(C)NC(=S)NC1c1ccc(OC/C=C/COc2ccc(C3NC(=S)NC(C)=C3C(=O)N3CCC[C@H]3C(=O)OC)cc2OC)c(OC)c1 (some centres undefined) | 60 µg/mL (≈ 69.5 µM) | 69 µg/mL (≈ 80 µM) | > 200 µg/mL | 34 µg/mL (≈ 39.4 µM) | 158 µg/mL (≈ 183 µM) | – | – | – | – | – | – | – | – | – | 2.8 °C | –
16 | CCOC(=O)C1=C(C)NC(=S)NC1c1ccc(OC/C=C/COc2ccc(C3NC(=S)NC(C)=C3C(=O)OCC)cc2OC)c(OC)c1 (centres undefined) | 35 µg/mL (≈ 50.2 µM) | 90 µg/mL (≈ 129 µM) | > 200 µg/mL | 185 µg/mL (≈ 265 µM) | 165 µg/mL (≈ 237 µM) | – | – | – | – | – | – | – | – | – | 3.2 °C | –
17 | COC(=O)[C@@H]1CCCN1C(=O)C1=C(C)NC(=S)NC1c1cccc(OCCCCOc2cccc(C3NC(=S)NC(C)=C3C(=O)N3CCC[C@H]3C(=O)OC)c2)c1 (some centres undefined) | 128 µg/mL (≈ 159 µM) | 154 µg/mL (≈ 191 µM) | > 200 µg/mL | 148 µg/mL (≈ 184 µM) | > 200 µg/mL | – | – | – | – | – | – | – | – | – | – | –
